Runt-CBFb FRET – Runt domain-CBFb interaction inhibition; Q01196+Q13951; Cerulean-Runt/Venus-CBFb FRET ratio 530/480, 1 h; inhibition, % at 20 µM; 0.46% of 220,000 active; AID 1496;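 active = inhibition over about 50% at 20 µM in the single-dose screen, limit read from the data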;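 note: 0% = DMSO wells and 100% = excess unlabeled CBFb competitor control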
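System: Cerulean-labeled Runt domain protein | Quantity: 100 nM of each labeled protein | Schedule: 1 h compound exposure, room temperature | Detection: Fluorescence energy transfer, 422 nm excitation, 530/480 nm emission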
EBV gp42 block – inhibitors of Epstein-Barr virus glycoprotein 42. AID 1085. inhibition, % (tested at 21.74 µM). Q1HVG2. 0.42% of 220,000 active. Fluorescence polarization binding assay, mP read-out; in the data active = inhibition above about 50%
LANA-H2B inh – blocks KSHV LANA binding to histone H2A/H2B. 0.6% of 320,000 active. cell-free LANA-H2A/H2B peptide, fluorescence polarization. Q9QR71. inhibition, % (test concentration not listed); in the data active = inhibition mostly above about 10%, no sharp cut-off; inactive = mostly below about 6.7%
Runt-SMMHC FRET – Runt domain-CBFb-SMMHC interaction inhibition | Q01196+Q13951 | Cerulean-Runt/Venus-CBFb-SMMHC FRET ratio 530/480, 1 h | inhibition, % at 20 µM | 0.74% of 220,000 active;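 active = mean inhibition across duplicate retests at 20 µM reaching about 50%, limit read from the data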;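 note: 0% = DMSO wells and 100% = wells with excess untagged CBFb-SMMHC; inhibitors lower the FRET ratio by blocking Runt binding to CBFb-SMMHC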
MEX-5 binding – C. elegans MEX-5 TCR-2 RNA binding activity; Q9XUB2; MEX-5/FITC-TCR2 RNA binding, fluorescence polarization; active compounds read low; activity score (negative = inhibition of binding), % at 10 µM; 0.38% of 300,000 active; AID 1832;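 active = inhibition past about -25% in most replicates, and total fluorescence under double the plate's negative control median, limit read from the data; inconclusive = replicates evenly split on the limit, or fluorescence at least double controls; inactive = too little inhibition in most replicates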;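 note: 0% = DMSO and -100% = 5 µM competing unlabeled TCR2 RNA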
Target sequence (Q9XUB2 whole entry, looked up): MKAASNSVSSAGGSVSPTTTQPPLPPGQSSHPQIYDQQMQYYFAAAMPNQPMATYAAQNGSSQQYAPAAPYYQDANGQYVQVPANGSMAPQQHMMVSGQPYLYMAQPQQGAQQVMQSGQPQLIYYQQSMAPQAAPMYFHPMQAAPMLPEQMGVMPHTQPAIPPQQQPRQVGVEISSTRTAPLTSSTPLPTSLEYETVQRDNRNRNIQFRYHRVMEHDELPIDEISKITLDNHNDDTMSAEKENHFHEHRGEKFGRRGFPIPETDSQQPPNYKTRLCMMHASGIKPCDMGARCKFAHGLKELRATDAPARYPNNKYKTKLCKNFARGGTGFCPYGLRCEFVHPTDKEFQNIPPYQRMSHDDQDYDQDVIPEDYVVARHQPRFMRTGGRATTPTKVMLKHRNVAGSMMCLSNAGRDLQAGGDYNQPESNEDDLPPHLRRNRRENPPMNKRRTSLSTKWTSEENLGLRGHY
RanGTP-Impb inh – inhibitors of RanGTP-importin-beta interaction, primary screen, biochemical, FRET, CFP-Ran, YFP-importin-beta, homogeneous | cell-free CFP-Ran/YFP-importin-beta FRET ratio | inhibition, % (test concentration not listed) | 1.1% of 300,000 active | AID 2216;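 active = more than half of the replicate wells show a fall in the fluorescence ratio signal beyond about 16%, limit read from the data, passing the limit was not always enough; inconclusive = exactly half of the replicate wells pass the set limit; inactive = fewer than half of replicates pass the limit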;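 note: 0% = DMSO wells and 100% = Ran loaded with GDP instead of GTP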
* hit, by the source's call; ? = inconclusive; . = no result given; + = active, no number. Hits are enriched below; roughly 2.4% of the tested compounds scored in any of these assays.

SMILES	Runt-CBFb FRET	EBV gp42 block	LANA-H2B inh	Runt-SMMHC FRET	MEX-5 binding	RanGTP-Impb inh
Cc1cccn2c(=O)c3cc(C(=O)NCCN4CCOCC4)c(=N)n(CCCN4CCOCC4)c3nc12	.	.	3	.	-1	131*
O=C(N/N=C/C(Cl)=C\c1ccccc1)c1cnccn1	3	-2	-6	-2	-4	-1
Cc1nnc(NC(=O)COc2ccc3c(C)cc(=O)oc3c2)s1	8	51*	4	5	1	8
Cc1ccc2c(nc3s/c(=C\c4ccc(-c5ccccc5C(=O)O)o4)c(=O)n32)c1C	.	.	-1	.	-10	-4
O=C(CCC(=O)N(CC(=O)NC1CCCC1)C1CCCCC1)Nc1ccccn1	.	-18	-7	.	-3	5
O=C(NCCCN1CCOCC1)C(Sc1ccccc1)c1ccccc1 (stereo not drawn)	1	-15	53*	1	2	2
CN1CC=C2C(C#N)=C(N)C(C#N)(C#N)C(CCc3ccccc3)C2C1 (stereo not drawn)	103*	29	2	79*	.	-2
Cc1nc(CC(=O)N/N=C/c2ccc(OCC(=O)O)cc2)cs1	2	-7	0	-6	-3	2
Cc1cccc(S(=O)(=O)C(C#N)c2nc3ccccc3nc2N2CCOCC2)c1 (stereo not drawn)	-22	-6	1	57	-72*	6
O=S(=O)(c1ccc(Br)s1)N1CCN(c2ccnc3cc(Cl)ccc23)CC1	-1	-14	0	-1	2	1
COCCCNC(=S)N1CCCN(c2nc3cc(C)ccc3cc2C#N)CC1	10	-9	0	31	-4	-8
O=C(NC1CCCCC1)N1CCCC1	2	-15	3	6	1	5
O=[N+]([O-])c1ccc(C(=S)N2CCCC2)cc1	20	-11	+	6	2	0
O=[N+]([O-])c1cccc(NC(=S)N2CCOCC2)c1	2	-8	0	-1	0	68*
COc1ccc(Cl)cc1NC(=O)c1ocnc1C	-3	-19	18*	-2	1	1
CCOC(=O)c1sc(N/N=C/c2cc(Br)c(O)c(OC)c2)nc1C	.	.	-13	.	-4	27*
Cc1ccsc1C(=O)OCC(=O)N1CCN(c2ccccc2)CC1	.	.	0	.	.	.
CCCOc1ccccc1C1C(C(=O)OC)=CN(C(C)C)C=C1C(=O)OC	86*	-1	4	58*	-1	115*
COc1cc2c(cc1OC)CN(CC(=O)Nc1ccc(F)cc1F)CC2	.	.	4	.	0	19*
Cc1onc(-c2ccccc2Cl)c1C(=O)NNC(=O)c1cccc(F)c1	.	.	0	.	1	-4
CC(C)(C)OC(=O)NCC(=O)Oc1cc2oc(=O)cc(-c3ccccc3)c2cc1Cl	3	10	-6	81*	1	0
CCc1c(C)c2ccc(O)c(CN(C)C)c2oc1=O	50	-14	3	131*	1	9
O=C1C=C(c2cc(C(F)(F)F)cc(C(F)(F)F)c2)C[C@@H](c2ccc(Cl)cc2)C1	.	.	2	.	.	.
COc1ccc(-c2nnc(-c3cc4c(ccc5ccccc54)oc3=O)o2)cc1	16	51*	5	39	-42*	-6
CC1=Nc2ccc(C)cc2/C1=C/c1c(N)n2nc(CC(=O)N3CCOCC3)sc2nc1=O	.	.	-4	.	-52*	?
SMILES	Runt-CBFb FRET	EBV gp42 block	LANA-H2B inh	Runt-SMMHC FRET	MEX-5 binding	RanGTP-Impb inh
CC(=O)N1c2ccc(S(=O)(=O)NCCc3ccccc3)cc2CC1C (stereo not drawn)	.	.	-4	.	-1	0
O=c1[nH]c2ccccc2nc1-c1c[nH]c2ccccc12	.	.	-2	.	-3	48*
COc1cc(C2C(C#N)=C(N)N(c3cccnc3)C3=C2C(=O)CCC3)ccc1O (stereo not drawn)	2	-13	-4	-13	-5	14
O=c1oc2ccc3ccccc3c2cc1-c1nnc(-c2cccs2)o1	19	-21	.	58*	-4	114*
COc1ccc(CCNC(=O)c2cc(=O)c3cc(C)ccc3o2)cc1	.	.	1	.	-2	-4
Cc1ccc(CNc2nc(N)c([N+](=O)[O-])c(NCc3ccccc3)n2)cc1	-1	-14	5	3	2	-4
COc1ccc(-[n+]2c(C)cc(/C=C3\Sc4ccccc4N3C)cc2C)cc1	5	-77	-99	44	?	?
COC(=O)[C@H](CC(C)C)NC(=O)c1cc2c(cn1)[nH]c1ccccc12	.	.	-2	.	-6	4
COc1cc(/C=C2\SC(=O)N(c3ccc(Cl)cc3)C2=O)cc([N+](=O)[O-])c1O	-3	100*	.	-14	.	.
O=C(CCCN1C(=O)c2cccnc2C1=O)N1CC(=O)N(CCc2ccccc2)C(=O)C1	-2	-5	25*	0	.	.
Cc1ccc(F)cc1NC(=O)N1CCN(C2c3ccccc3-c3ccccc32)CC1	-1	0	2	-4	-2	-1
Cc1cc(C)n2nc(SCCCC(=O)c3ccc(F)cc3)nc2n1	0	-17	3	-4	2	1
N=c1c(S(=O)(=O)c2ccc(Cl)cc2)cc2c(=O)n3ccccc3nc2n1CC1CCCO1 (stereo not drawn)	.	.	0	.	-21	112*
O=C1CN(C(=O)c2ccccc2F)C(c2ccccc2)c2cc(Cl)ccc2N1 (stereo not drawn)	.	.	-2	.	0	-2
Nn1c(Cc2ccccc2F)nnc1SCC(=O)N1CC(=O)Nc2ccccc21	0	60*	-5	-4	0	5
O=c1[nH]cc(COCc2ccccc2)c(=O)[nH]1	-1	-13	7	-2	-1	7
C=CCNS(=O)(=O)c1ccc(OCC(=O)OC)cc1	0	-2	-6	-2	-1	?
COC(=O)CN1C(=S)N(c2ccc(OC)cc2)C(=O)/C1=C/c1ccc(N2CCOCC2)cc1	-18	75*	5	-44	-7	-37
CC(C)Oc1cc2oc(=O)c3c(c2cc1Cl)CCC3	-1	-2	2	6	-1	-5
COc1ccc(C(=O)/C=C2\Sc3ccccc3N2C)cc1	31	-2	-4	56*	-4	-1
CCOCCCNC(=O)c1cc2c(=O)n3cccc(C)c3nc2n1C	5	.	2	20	-1	6

High-throughput results deposited in PubChem by several laboratories.
